Experimental data from PubChem BioAssay AID504509 (Southern Research Specialized Biocontainment Screening …, 2011).
Activity calls are given as the source filed them.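 The calls were made as follows: active = cell viability under 70% at any tested concentration, a measure not printed in our tables; inactive = the rest.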

tested on: HEp-2 viability, luminescence, cytotoxicity counter-screen; assay: HEp-2 cell cytotoxicity, dose response, cytotoxicity control for RSV inhibitor project, HEp-2 cells, synthesized compounds, set 6 (AID 504509)
Procedure, shortened: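 Test system: HEp-2 cells without virus / Quantity: 10,595 cells/well / Medium: DMEM/F12 / Compound: eight 1:2 dilutions, 0.39–50 µM, 0.5% DMSO / Timing: 6 d at 37 °C / Measured by: ATP luminescence (CellTiter-Glo) / Measure: CC50 from % viability versus untreated-cell median / Replication: triplicate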

Row | Structure (SMILES) | CC50
1 | COc1ccccc1CNC(=O)C1CCN(Cc2cccc3nonc23)CC1 | > 50 µM (inactive)
2 | COc1cccc(CNC(=O)C2CCN(S(=O)(=O)c3cccc4nonc34)CC2)c1 | > 50 µM (inactive)
3 | COCCNC(=O)c1ccc(Cn2c(=O)c3ccccc3n(Cc3ccc(C)cc3)c2=O)cc1 | > 50 µM (inactive)
4 | COCCCNC(=O)c1ccc(Cn2c(=O)c3ccccc3n(Cc3ccccc3)c2=O)cc1 | > 50 µM (inactive)
5 | Cc1ccc(C(F)(F)F)cc1NC(=O)[C@@H]1CCCN1S(=O)(=O)c1cccc2cccnc12 | 6.92 µM
6 | COc1ccccc1NCC(=O)Nc1cc(S(=O)(=O)N2CCOCC2)ccc1N1CCOCC1 | > 50 µM (inactive)
7 | COc1ccccc1CNC(=O)C1CCN(S(=O)(=O)c2cccc3nonc23)CC1 | > 50 µM (inactive)
8 | Cc1ccc(C)c(NC(=O)[C@@H]2CCCN2S(=O)(=O)c2cccc3cccnc23)c1 | 50.4 µM
9 | COc1ccccc1CNC(=O)C1CCN(S(=O)(=O)c2ccccc2)CC1 | > 50 µM (inactive)
10 | Cc1ccc(Cl)c(NC(=O)[C@@H]2CCCN2S(=O)(=O)c2cccc3cccnc23)c1 | 9.83 µM
11 | O=C(O)C1CC=CCC1C(=O)Nc1ccc(S(=O)(=O)N2CCCc3ccccc32)cc1 (configuration not stated) | 33 µM
12 | Cc1ccc(C(C)C)cc1NC(=O)[C@@H]1CCCN1S(=O)(=O)c1cccc2cccnc12 | 8.26 µM
13 | Cc1cccc(C)c1NC(=O)[C@@H]1CCCN1S(=O)(=O)c1cccc2cccnc12 | > 50 µM (inactive)
14 | Cc1ccc(Cl)cc1NC(=O)[C@@H]1CCCN1S(=O)(=O)c1cccc2cccnc12 | 9.59 µM
15 | Cc1ccc(C(C)(C)C)cc1NC(=O)[C@@H]1CCCN1S(=O)(=O)c1cccc2cccnc12 | 7.18 µM
16 | COc1ccccc1CNC(=O)C1CCN(S(=O)(=O)c2cccc3cccnc23)CC1 | > 50 µM (inactive)
17 | COc1ccccc1CNC(=O)[C@@H]1CCCN1S(=O)(=O)c1cccc2cccnc12 | > 50 µM (inactive)
